In series [1] the target is T1, Prostate-specific antigen (Homo sapiens, UniProt P07288).
T1 sequence (P07288 whole entry): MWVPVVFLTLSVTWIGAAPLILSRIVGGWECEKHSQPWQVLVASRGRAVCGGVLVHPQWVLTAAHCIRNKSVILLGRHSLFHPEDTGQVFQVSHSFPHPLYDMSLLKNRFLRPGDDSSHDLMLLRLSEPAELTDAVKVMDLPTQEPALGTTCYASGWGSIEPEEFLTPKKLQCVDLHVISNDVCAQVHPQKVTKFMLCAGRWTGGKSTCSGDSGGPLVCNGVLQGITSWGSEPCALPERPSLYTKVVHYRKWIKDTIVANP
The experiment in a line: Prodrug activation assessed as prostate specific antigen (unknown origin)-mediated drug metabolism in Tris/HCl buffer pH 8 at 0.16 mM by HPLC analysis. The series is classed as ADME. Conditions: pH 8, 160 µM, TDE = time-dependent effect. The essentials:
(§1)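 Purified PSA with substrate at 1:100 enzyme/substrate molar ratio, 37 °C, Tris/HCl pH 8.0 with 10 mM CaCl2 and 0.1% Tween-20. Substrate stocks 10 mM in DMSO. Aliquots taken at intervals, quenched with 20% acetonitrile, frozen, then analysed by HPLC for substrate loss. Cleavage site after Gln confirmed by LC/MS.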

Series [2] addresses T1, Prostate-specific antigen. As to the kind of experiment: Prodrug activation assessed as prostate specific antigen (unknown origin)-mediated drug metabolism in Tris/HCl buffer pH 8 at 100 uM measured as half life by HPLC analysis. It is filed as ADME. Conditions: pH 8, 100 µM. In short, it runs like this:
as §1

The nature of series [3]: Antiproliferative activity against human DU145 cells after 72 hrs by MTT assay. It is filed as functional, cell-based. To be noted: DU-145, 72 h. In short, it runs like this: (§2)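 LNCaP (PSA-producing) and DU145 (non-PSA) cells grown in RPMI 1640 with 10% FBS; 7500 LNCaP or 500 DU145 cells/well, grown 48 h. Medium then switched to serum-free RPMI with 2% TCM, no phenol red. Conjugates 0.01–100 µM for 72 h; medium alone as negative control. MTT 4 h at 37 °C, read at 570 nm; IC50 interpolated from percent of control growth.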
(In general: Tetrazolium assays rely on reduction of a dye to a coloured formazan, in cell work by metabolically active cells.)

Series [4] in a line: Half life in Tris buffer pH 8 at 100 uM by HPLC analysis. It is filed as ADME. The essentials: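 Conjugate at 100 µM incubated at 37 °C in 50 mM Tris/HCl pH 8.0 with 10 mM CaCl2 and 0.1% Tween-20, without enzyme. Loss of conjugate followed over time by HPLC to give half-life.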
Series [5] has as its system LNCaP. The experiment in a line: Antiproliferative activity against human LNCAP cells expressing prostate specific antigen after 72 hrs by MTT assay. It is filed as functional, cell-based. In short, it runs like this:
as §2

Series [6] addresses T1, Prostate-specific antigen. The experiment in a line: Prodrug activation assessed as prostate specific antigen (unknown origin)-mediated drug metabolism in Tris/HCl buffer at pH 8 measured after 2 hrs by HPLC analysis. It is filed as ADME. Conditions: pH 8, 2 h. In short, it runs like this: as §1

SMILES strings stand for the structures. pIC50: −log10 of the molar value. Starred links: 1 amine or outer side, 2 acyl side, 3 side chain; linkers in the order of their positions; H or OH if unused. Non-standard residues stand in square brackets, D forms with d. Residues, ends and D or L forms follow the SMILES beside them. *: point of attachment. X1 = NP(=O)(OCc1c(F)c(F)c(N*)c(F)c1F)N(CCCl)CCCl; X3 = NP(=O)(OCc1c(F)cc(N*)cc1F)N(CCCl)CCCl; X2 = NP(=O)(OCc1ccc(N*)c(F)c1)N(CCCl)CCCl; X5 = NP(=O)(OCc1ccc(N*)cc1F)N(CCCl)CCCl; X4 = NP(=O)(OCc1ccc(N*)cc1)N(CCCl)CCCl; Glutaryl = O=C(CCCC(=O)[*:2])[*:1]; Hyp = O=C(O)[C@@H]1C[C@@H](O)CN1; Chg = N[C@H](C(=O)O)C1CCCCC1

In general, pIC50 refers to −log10 of the IC50, conventionally taken in molar units. A high value points to a low IC50. The half-life is the time needed for the level to fall by half in the phase considered. A low value points to fast loss. In the case of `C[C@H](NC(=O)[C@@H]1C[C@@H](O)CN1C(=O)CCCC(=O)O)C(=O)N[C@@H](CO)C(=O)N[C@H](C(=O)N[C@@H](CCC(N)=O)C(=O)Nc1c(F)c(F)c(COP(N)(=O)N(CCCl)CCCl)c(F)c1F)C1CCCCC1` (some centres undefined) (Glutaryl-[Hyp]AS[Chg]Q-X1), in series [1], the Drug metabolism entry is recorded as “tde”. In series [2], the t1/2 worked out at 1.1 h. The pIC50 in series [3] and in series [5] was < 4.00 in each case. The same compound had a half-life at 100 µM in series [4] of 178 h.

For `C[C@H](NC(=O)[C@@H]1C[C@@H](O)CN1C(=O)CCCC(=O)O)C(=O)N[C@@H](CO)C(=O)N[C@H](C(=O)N[C@@H](CCC(N)=O)C(=O)Nc1ccc(COP(N)(=O)N(CCCl)CCCl)cc1F)C1CCCCC1` (some centres undefined) (Glutaryl-[Hyp]AS[Chg]Q-X2), in series [1], the Drug metabolism result is recorded as “tde”. Further, in series [2], the t1/2 turned out to be 0.65 h. The pIC50 was < 4.00 in series [3] and 4.54 in series [5]. For the same compound, the half-life at 100 µM in series [4] is 465 h.

For `C[C@H](NC(=O)[C@@H]1C[C@@H](O)CN1C(=O)CCCC(=O)O)C(=O)N[C@@H](CO)C(=O)N[C@H](C(=O)N[C@@H](CCC(N)=O)C(=O)Nc1cc(F)c(COP(N)(=O)N(CCCl)CCCl)c(F)c1)C1CCCCC1` (some centres undefined) (Glutaryl-[Hyp]AS[Chg]Q-X3), the Drug metabolism result in series [1] is reported as “tde”. Further, the t1/2 in series [2] was 1.7 h. For the same compound, the pIC50 in series [3] was < 4.00; in series [5], 4.70. Also, the half-life at 100 µM in series [4] is 131 h.

As for `C[C@H](NC(=O)[C@@H]1C[C@@H](O)CN1C(=O)CCCC(=O)O)C(=O)N[C@@H](CO)C(=O)N[C@H](C(=O)N[C@@H](CCC(N)=O)C(=O)Nc1ccc(COP(N)(=O)N(CCCl)CCCl)cc1)C1CCCCC1` (some centres undefined) (Glutaryl-[Hyp]AS[Chg]Q-X4), in series [1], the Drug metabolism entry was “tde”. Besides, the t1/2 in series [2] was found to be 2.1 h. Besides, the pIC50 is 4.46 in series [3] and 4.96 in series [5]. Further, the half-life at 100 µM in series [4] was 46 h.

As to `C[C@H](NC(=O)[C@@H]1C[C@@H](O)CN1C(=O)CCCC(=O)O)C(=O)N[C@@H](CO)C(=O)N[C@H](C(=O)N[C@@H](CCC(N)=O)C(=O)Nc1ccc(COP(N)(=O)N(CCCl)CCCl)c(F)c1)C1CCCCC1` (some centres undefined) (Glutaryl-[Hyp]AS[Chg]Q-X5), the Drug metabolism entry in series [1] is “tde”. In series [2], the t1/2 amounted to 0.93 h. The pIC50 was < 4.00 in series [3] and 5.28 in series [5]. This compound also showed a half-life at 100 µM in series [4] of 105 h.

For `COc1cccc2c1C(=O)c1c(O)c3c(c(O)c1C2=O)C[C@](O)(C(=O)CO)C[C@H]3O[C@@H]1C[C@@H](NC(=O)[C@@H](CC(C)C)NC(=O)[C@@H](CO)NC(=O)[C@@H](CCC(N)=O)NC(=O)[C@H](NC(=O)[C@@H](CO)NC(=O)[C@@H](C)NC(=O)[C@@H]2C[C@@H](O)CN2C(=O)CCCC(=O)O)C2CCCCC2)[C@@H](O)[C@@H](C)O1` (stereo in doubt), the Drug metabolism result in series [6] is listed as “metabolite_detected”. The t1/2 in series [2] was determined as 0.6 h. For the same compound, the results for the pIC50 in series [3] and in series [5] were < 4.00 and 5.96, respectively.

The values above are taken from ChEMBL document CHEMBL3797115, “Design and synthesis of peptide conjugates of phosphoramide mustard as prodrugs activated by prostate-specific antigen” (Bioorg Med Chem, 2016).
